Assay results reported in ChEMBL document CHEMBL1811823, “Quinazolinone linked pyrrolo[2,1-c][1,4]benzodiazepine (PBD) conjugates: Design, synthesis and biological evaluation as potential anticancer agents” (2010).
Activity calls are given as the source filed them. No cut-off for these calls is given here.

How the values were obtained:
A549 = test: Growth inhibition of human A549 cells after 48 hrs by SRB assay; type: functional; conditions: A549, 48 h
Summary of the method: (§1)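 Cells grown in RPMI 1640 with 10% FBS and 2 mM L-glutamine, plated at densities set by doubling time, pre-incubated 24 h at 37 °C/5% CO2. Drug tested at 0.1, 1, 10 and 100 µM in triplicate wells for 48 h continuous exposure. Cells fixed with cold TCA (final 10%) 60 min at 4 °C, stained with 0.4% SRB, dye eluted in 10 mM Tris. Absorbance read at 540 nm (690 nm reference); percent growth calculated relative to control wells.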

ZR-75-1 = test: Growth inhibition of human ZR-75-1 cells after 48 hrs by SRB assay; type: functional; conditions: ZR-75-1, 48 h
Summary of the method: (§2)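 SRB assay with 48 h continuous exposure. Cells were grown in RPMI 1640 with 10% FBS and 2 mM L-glutamine and preincubated 24 h at 37 °C, 5% CO2. Compounds were tested at four concentrations (0.1, 1, 10, 100) in triplicate wells. Cells were fixed with cold TCA (10% final) for 60 min at 4 °C, stained 20 min with 0.4% SRB in 1% acetic acid, and the dye eluted with 10 mM Tris. A540 was read against a 690 nm reference. Percent growth is relative to control wells on each plate.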

SiHa = test: Growth inhibition of human SiHa cells after 48 hrs by SRB assay; type: functional; summary of the method: as §2
MCF7 = test: Growth inhibition of human MCF7 cells after 48 hrs by SRB assay; type: functional; conditions: MCF7, 48 h; summary of the method: as §1
A2780 = test: Growth inhibition of human A2780 cells after 48 hrs by SRB assay; type: functional; conditions: A2780, 48 h; summary of the method: as §1
KB = test: Growth inhibition of human KB cells after 48 hrs by SRB assay; type: functional; summary of the method: as §1
HOP-62 = test: Growth inhibition of human HOP62 cells after 48 hrs by SRB assay; type: functional; conditions: HOP-62, 48 h; summary of the method: as §1
PC-3 = test: Growth inhibition of human PC3 cells after 48 hrs by SRB assay; type: functional; conditions: PC-3, 48 h; summary of the method: as §1
[1] = Growth inhibition of human Gurav cells after 48 hrs by SRB assay; type: functional; summary of the method: as §1
[2] = Growth inhibition of human DWD cells after 48 hrs by SRB assay; type: functional; summary of the method: as §1
Nucleic Acid = test: Binding affinity to calf thymus DNA assessed as change in melting temperature at 20 uM at pH 7 incubated for 18 hrs at 37 degC by thermal denaturation assay; type: nucleic-acid assay; conditions: Bos taurus
Summary of the method: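 CT-DNA (100 µM in phosphate) with 20 µM ligand, 1:5 [PBD]/[DNA], in 10 mM sodium phosphate/1 mM Na2EDTA buffer pH 7.00. Ligand added from methanol solution; incubated at 37 °C for 0 or 18 h. A260 monitored while heating 1 °C/min over 40–90 °C. Tm taken from d(A260)/dT maxima; ΔTm = Tm(DNA+PBD) − Tm(DNA alone). Values are means of at least three determinations, corrected for methanol cosolvent.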

COLO 205 = test: Growth inhibition of human COLO205 cells after 48 hrs by SRB assay; type: functional; conditions: COLO 205, 48 h; summary of the method: as §1
A-375 [3] = test: Decrease in Bcl-2 mRNA expression in human A375 cells at 4 uM after 24 hrs by RT-PCR
A-375 [4] = test: Induction of apoptosis in human A375 cells assessed as sub-G1 phase accumulation at 4 uM after 24 hrs by propidium iodide staining based flow cytometry; type: functional
Summary of the method: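 A375 cells (5×10^5 per 60 mm dish) were grown 24 h, then treated 24 h at 0–4 µM. Cells were harvested with trypsin-EDTA, fixed in ice-cold 70% ethanol for 30 min at 4 °C, treated with RNase A (1 mg/ml) for 30 min at 37 °C, and stained with propidium iodide. Cell-cycle distribution, including the sub-G1 fraction, was measured by flow cytometry. DMSO-exposed cells were the control.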

A-375 [5] = test: Increase in active caspase-3 protein level in human A375 cells at 4 uM after 24 hrs by Western blot; type: functional, cell-based
Summary of the method: (§3)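 A375 cells were exposed 24 h at 4 µM. Lysates (30 µg/lane) were run on 12% SDS-PAGE and transferred to PVDF, then probed overnight at 4 °C with anti-cleaved caspase-3 (1:200, detects 21 kDa) or anti-PARP (1:2000, detects 113 and 85 kDa). HRP secondary and chemiluminescence were used. β-tubulin was the loading control; untreated and DMSO controls were included.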

A-375 [6] = test: Increase in active PARP cleavage product (85kDa) level in human A375 cells at 4 uM after 24 hrs by Western blot; type: functional, cell-based; summary of the method: as §3
A-375 [7] = test: Increase in cytochrome C release in human A375 cells at 4 uM after 24 hrs by Western blot; type: functional, cell-based
Summary of the method: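 Western blot of A375 cell lysates after 24 h exposure at 4 µM, with 30 µg protein/lane on 12% SDS-PAGE and transfer to PVDF. Probed overnight at 4 °C with anti-cytochrome c (1:500), then HRP secondary and chemiluminescence. β-actin was the loading control; untreated and DMSO-only cells served as controls.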

A-375 [8] = test: Inhibition of NF-kappaB signaling in human A375 cells at 4 uM after 24 hrs by Western blot; type: cell-based
Summary of the method: (§4)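 A375 cells (DMEM, 10% FCS, 37 °C, 5% CO2) were treated at 4 µM for 24 h. Lysates were loaded at 30 µg protein/lane on 12% SDS-PAGE and transferred to PVDF. Membranes were blocked 2 h in TBST, incubated with primary antibody overnight at 4 °C (p53 1:100, p27 1:500, NF-κB p65 1:500), then HRP secondary 1 h, with chemiluminescent detection. β-actin was the loading control; untreated and DMSO controls were run.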

A-375 [9] = test: Increase in p27 protein expression in human A375 cells at 4 uM after 24 hrs by Western blot; type: functional, cell-based; summary of the method: as §4
A-375 [10] = test: Increase in p53 protein expression in human A375 cells at 4 uM after 24 hrs by Western blot; type: functional, cell-based; summary of the method: as §4
A-375 [11] = test: Cytotoxicity against human A375 cells assessed as cell viability after 24 hrs by MTT assay; type: functional
Summary of the method: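 A375 cells seeded at 10,000/well, incubated overnight, then treated for 24 h. MTT added at 10% of culture volume for 2 h at 37 °C. Formazan dissolved in 20% SDS/50% DMF overnight at 37 °C; absorbance read at 570 nm against a medium blank. Viability expressed as percent of untreated cells.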

A-375 [12] = test: Cell cycle arrest in human A375 cells assessed as decrease in G2/M phase at 4 uM after 24 hrs by propidium iodide staining based flow cytometry; type: functional; parameters: scale not given: the % may be the effect or the level left
Summary of the method: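 A375 melanoma cells (DMEM, 10% FCS, 37 °C, 5% CO2) seeded at 5×10^5 per dish and grown 24 h, then exposed to 0–4 µM for 24 h. Harvested with trypsin-EDTA, fixed in ice-cold 70% ethanol, RNase A treated (1 mg/ml, 37 °C, 30 min), stained with propidium iodide and analysed by flow cytometry for phase distribution.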

SMILES | GI50 (A549) [nM] | GI50 (ZR-75-1) [nM] | GI50 (SiHa) [nM] | GI50 (MCF7) [nM] | GI50 (A2780) [nM] | GI50 (KB) [nM] | GI50 (HOP-62) [nM] | GI50 (PC-3) [nM] | GI50 [1] [nM] | GI50 [2] [nM] | ΔTm (Nucleic Acid) [°C] | GI50 (COLO 205) [nM] | other results
COc1cc2c(cc1OCCCCCOc1ccc3nc(C)n(-c4ccc(I)cc4C)c(=O)c3c1)N=C[C@@H]1CCCN1C2=O | 160 | 160 | 170 | 110 | 140 | 150 | 160 | 160 | 160 | 130 | 2.1 | 160 | –
COc1cc2c(cc1OCCCCOc1ccc(-n3c(C)nc4ccccc4c3=O)cc1)N=C[C@@H]1CCCN1C2=O | 1930 | 170 | 1900 | 2300 | 1650 | 1980 | 1950 | 170 | 1950 | 1600 | 2.1 | 1810 | –
COc1cc2c(cc1OCCCCOc1ccc3nc(C)n(-c4ccc(I)cc4C)c(=O)c3c1)N=C[C@@H]1CCCN1C2=O | 170 | 160 | 180 | 120 | 150 | 150 | 170 | 170 | 170 | 150 | 2 | 170 | –
COc1cc2c(cc1OCCCOc1ccc(-n3c(/C=C/c4ccccc4)nc4ccccc4c3=O)cc1)N=C[C@@H]1CCCN1C2=O | 1880 | 160 | 2000 | 2030 | 140 | 1780 | 2150 | 160 | 1850 | 140 | 2 | 2120 | –
COc1cc2c(cc1OCCCOc1ccc(-n3c(C)nc4ccccc4c3=O)cc1)N=C[C@@H]1CCCN1C2=O | 1480 | 150 | 160 | 1830 | 100 | 150 | 160 | 130 | 130 | 110 | 2 | 140 | –
COc1cc2c(cc1OCCCCOc1ccc3nc(C)n(-c4ccc(Cl)cc4Cl)c(=O)c3c1)N=C[C@@H]1CCCN1C2=O | 180 | 170 | 180 | 140 | 150 | 160 | 180 | 180 | 170 | 150 | 2.3 | 170 | –
COc1cc2c(cc1OCCCCCOc1ccc3nc(C)n(-c4ccc(F)cc4)c(=O)c3c1)N=C[C@@H]1CCCN1C2=O | 130 | 160 | 190 | 150 | 140 | 150 | 180 | 170 | 130 | 150 | 2.2 | 150 | –
COc1cc2c(cc1OCCCCCOc1ccc3nc(C)n(-c4ccc(F)c(Cl)c4)c(=O)c3c1)N=C[C@@H]1CCCN1C2=O | 130 | 150 | 170 | < 100 | 110 | 150 | 140 | 170 | < 100 | 130 | 2.3 | 130 | Decrease in Bcl-2 mRNA expression (A-375 [3]): Active; Activity (A-375 [4]): 24.1%; Activity (A-375 [5]): Active; Activity (A-375 [6]): Active; Activity (A-375 [7]): Active; inhibition (A-375 [8]): Active; Activity (A-375 [9]): Active; Activity (A-375 [10]): Active; Activity (A-375 [11]): 58.72%; Activity (A-375 [12]): 11.92%
COc1ccc(-n2c(C)nc3ccc(OCCCCCOc4cc5c(cc4OC)C(=O)N4CCC[C@H]4C=N5)cc3c2=O)cc1 | 140 | 150 | 180 | < 100 | 140 | 160 | 180 | 170 | < 100 | 130 | 2.2 | 140 | –
COc1cc2c(cc1OCCCCOc1ccc(-n3c(/C=C/c4ccccc4)nc4ccccc4c3=O)cc1)N=C[C@@H]1CCCN1C2=O | 2390 | 160 | 2190 | – | 160 | 2070 | 2330 | 1910 | 1930 | 160 | 2.3 | 2230 | –
COc1cc2c(cc1O)N=C[C@@H]1CCCN1C2=O | 160 | – | 170 | 170 | 140 | 170 | 150 | 200 | 160 | – | 0.7 | 110 | –
COc1cc2c(cc1OCCCCCOc1ccc(-n3c(/C=C/c4ccccc4)nc4ccccc4c3=O)cc1)N=C[C@@H]1CCCN1C2=O | 26200 | 150 | 2080 | 2500 | 150 | 2150 | 2310 | 1830 | 1820 | 170 | 2 | 2000 | –
COc1cccc2c1C(=O)c1c(O)c3c(c(O)c1C2=O)C[C@@](O)(C(=O)CO)C[C@@H]3O[C@H]1C[C@H](N)[C@H](O)[C@H](C)O1 [DOXORUBICIN] | – | – | 170 | 170 | 160 | 170 | 140 | – | 170 | 100 | – | 140 | –
